Test results published in ChEMBL document CHEMBL1671716, “Antimicrobial susceptibility patterns for recent clinical isolates of anaerobic bacteria in South Korea” (2010).
Converted amounts (≈) assume the structure as drawn.

Legend:
Prevotella intermedia [1] = assay: Antimicrobial activity against Prevotella intermedia after 48 hrs by agar dilution method; format: functional
Method in brief: (§1)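 CLSI agar dilution (M11-A7); inoculum 10^5 CFU applied by replicator; plates incubated anaerobically 48 h at 37°C. For piperacillin-tazobactam, tazobactam held constant at 4 μg/ml.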

Prevotella buccae [2] = assay: Antimicrobial activity against Prevotella buccae assessed as percent susceptible isolates after 48 hrs by agar dilution method; format: functional, Segatella buccae; method in brief: as §1
Fusobacterium necrogenes = assay: Antimicrobial activity against Fusobacterium necrogenes after 48 hrs by agar dilution method; format: functional; method in brief: as §1
[3] = tested on: Parabacteroides distasonis; assay: Antimicrobial activity against Bacteroides distasonis assessed as percent susceptible isolates after 48 hrs by agar dilution method; format: functional
Eubacterium sp. [4] = assay: Antimicrobial activity against Eubacterium sp. assessed as percent susceptible isolates after 48 hrs by agar dilution method; format: functional; method in brief: as §1
Finegoldia magna [5] = assay: Antimicrobial activity against Finegoldia magna assessed as percent susceptible isolates after 48 hrs by agar dilution method; format: functional; method in brief: as §1
Schaalia odontolytica [6] = assay: Antimicrobial activity against Actinomyces odontolyticus after 48 hrs by agar dilution method; format: functional
Method in brief: (§2)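 MICs on clinical anaerobe isolates by the CLSI agar dilution method. Inoculum of 10^5 CFU applied with a Steers replicator. Plates incubated 48 h at 37°C in an anaerobic chamber.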

[7] = tested on: Peptostreptococcus anaerobius; assay: Antimicrobial activity against Peptostreptococcus anaerobius assessed as percent susceptible isolates after 48 hrs by agar dilution method; format: functional
Method in brief: (§3)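 CLSI agar dilution on recent Korean clinical anaerobe isolates. Inoculum 10^5 CFU per spot by replicator. Plates incubated in an anaerobic chamber at 37°C for 48 h. For piperacillin plus tazobactam, tazobactam was held constant at 4 μg/ml. Resistance and susceptibility rates derived from MICs.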

Bacteroides fragilis [8] = assay: Antimicrobial activity against Bacteroides fragilis after 48 hrs by agar dilution method; format: functional; method in brief: as §2
Clostridioides difficile [9] = assay: Antimicrobial activity against Clostridium difficile assessed as percent susceptible isolates after 48 hrs by agar dilution method; format: functional
Hoylesella oralis [10] = assay: Antimicrobial activity against Prevotella oralis assessed as percent resistant isolates after 48 hrs by agar dilution method; format: functional; method in brief: as §3
Actinomyces naeslundii [11] = assay: Antimicrobial activity against Actinomyces naeslundii assessed as percent resistant isolates after 48 hrs by agar dilution method; format: functional; method in brief: as §3
Bifidobacterium sp. [12] = assay: Antimicrobial activity against Bifidobacterium sp. assessed as percent susceptible isolates after 48 hrs by agar dilution method; format: functional; method in brief: as §1
Hoylesella oralis [13] = assay: Antimicrobial activity against Prevotella oralis assessed as percent susceptible isolates after 48 hrs by agar dilution method; format: functional
Method in brief: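 CLSI agar dilution MIC testing of clinical isolates. 10^5 CFU spotted by replicator, plates incubated 48 h at 37°C in an anaerobic chamber. Susceptibility rates derived from the MICs.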

Anaerococcus prevotii [14] = assay: Antimicrobial activity against Anaerococcus prevotii assessed as percent susceptible isolates after 48 hrs by agar dilution method; format: functional
[15] = tested on: Bifidobacterium adolescentis; assay: Antimicrobial activity against Bifidobacterium adolescentis after 48 hrs by agar dilution method; format: functional; method in brief: as §2
Bacteroides caccae [16] = assay: Antimicrobial activity against Bacteroides caccae assessed as percent susceptible isolates after 48 hrs by agar dilution method; format: functional
Schaalia meyeri = assay: Antimicrobial activity against Actinomyces meyeri after 48 hrs by agar dilution method; format: functional; method in brief: as §2
[17] = tested on: Peptoniphilus asaccharolyticus; assay: Antimicrobial activity against Peptoniphilus asaccharolyticus assessed as percent susceptible isolates after 48 hrs by agar dilution method; format: functional; method in brief: as §1
Actinomyces israelii [18] = assay: Antimicrobial activity against Actinomyces israelii after 48 hrs by agar dilution method; format: functional; method in brief: as §2
Phocaeicola vulgatus [19] = assay: Antimicrobial activity against Bacteroides vulgatus after 48 hrs by agar dilution method; format: functional; method in brief: as §2
Bacteroides caccae [20] = assay: Antimicrobial activity against Bacteroides caccae assessed as percent resistant isolates after 48 hrs by agar dilution method; format: functional; method in brief: as §3
Parvimonas micra = assay: Antimicrobial activity against Peptostreptococcus micros after 48 hrs by agar dilution method; format: functional; method in brief: as §1
[21] = tested on: Bifidobacterium adolescentis; assay: Antimicrobial activity against Bifidobacterium adolescentis assessed as percent resistant isolates after 48 hrs by agar dilution method; format: functional; method in brief: as §3
Phocaeicola vulgatus [22] = assay: Antimicrobial activity against Bacteroides vulgatus assessed as percent resistant isolates after 48 hrs by agar dilution method; format: functional; method in brief: as §3
Eubacterium sp. [23] = assay: Antimicrobial activity against Eubacterium sp. assessed as percent resistant isolates after 48 hrs by agar dilution method; format: functional; method in brief: as §3
Bifidobacterium sp. [24] = assay: Antimicrobial activity against Bifidobacterium sp. after 48 hrs by agar dilution method; format: functional; method in brief: as §2
Prevotella bivia = assay: Antimicrobial activity against Prevotella bivia after 48 hrs by agar dilution method; format: functional; method in brief: as §1
Actinomyces naeslundii [25] = assay: Antimicrobial activity against Actinomyces naeslundii after 48 hrs by agar dilution method; format: functional; method in brief: as §2
Schaalia odontolytica [26] = assay: Antimicrobial activity against Actinomyces odontolyticus assessed as percent resistant isolates after 48 hrs by agar dilution method; format: functional; method in brief: as §3
Clostridioides difficile [27] = assay: Antimicrobial activity against Clostridium difficile assessed as percent resistant isolates after 48 hrs by agar dilution method; format: functional
[28] = tested on: Bifidobacterium adolescentis; assay: Antimicrobial activity against Bifidobacterium adolescentis assessed as percent susceptible isolates after 48 hrs by agar dilution method; format: functional
[29] = tested on: Peptostreptococcus anaerobius; assay: Antimicrobial activity against Peptostreptococcus anaerobius after 48 hrs by agar dilution method; format: functional; method in brief: as §1
Fusobacterium nucleatum = assay: Antimicrobial activity against Fusobacterium nucleatum after 48 hrs by agar dilution method; format: functional; method in brief: as §1
Finegoldia magna [30] = assay: Antimicrobial activity against Finegoldia magna after 48 hrs by agar dilution method; format: functional; method in brief: as §1
Anaerococcus prevotii [31] = assay: Antimicrobial activity against Anaerococcus prevotii assessed as percent resistant isolates after 48 hrs by agar dilution method; format: functional; method in brief: as §3
Bacteroides fragilis [32] = assay: Antimicrobial activity against Bacteroides fragilis assessed as percent susceptible isolates after 48 hrs by agar dilution method; format: functional
Phocaeicola vulgatus [33] = assay: Antimicrobial activity against Bacteroides vulgatus assessed as percent susceptible isolates after 48 hrs by agar dilution method; format: functional
Bacteroides caccae [34] = assay: Antimicrobial activity against Bacteroides caccae after 48 hrs by agar dilution method; format: functional; method in brief: as §2
Anaerococcus prevotii [35] = assay: Antimicrobial activity against Anaerococcus prevotii after 48 hrs by agar dilution method; format: functional; method in brief: as §2
Prevotella buccae [36] = assay: Antimicrobial activity against Prevotella buccae assessed as percent resistant isolates after 48 hrs by agar dilution method; format: functional, Segatella buccae; method in brief: as §3
[37] = tested on: Parabacteroides distasonis; assay: Antimicrobial activity against Bacteroides distasonis after 48 hrs by agar dilution method; format: functional; method in brief: as §2
[38] = tested on: Parabacteroides distasonis; assay: Antimicrobial activity against Bacteroides distasonis assessed as percent resistant isolates after 48 hrs by agar dilution method; format: functional; method in brief: as §3
Finegoldia magna [39] = assay: Antimicrobial activity against Finegoldia magna assessed as percent resistant isolates after 48 hrs by agar dilution method; format: functional; method in brief: as §3
Bifidobacterium sp. [40] = assay: Antimicrobial activity against Bifidobacterium sp. assessed as percent resistant isolates after 48 hrs by agar dilution method; format: functional; method in brief: as §3
Bacteroides ovatus = assay: Antimicrobial activity against Bacteroides ovatus assessed as percent resistant isolates after 48 hrs by agar dilution method; format: functional; method in brief: as §3
Prevotella intermedia [41] = assay: Antimicrobial activity against Prevotella intermedia assessed as percent resistant isolates after 48 hrs by agar dilution method; format: functional; method in brief: as §3
Actinomyces israelii [42] = assay: Antimicrobial activity against Actinomyces israelii assessed as percent resistant isolates after 48 hrs by agar dilution method; format: functional; method in brief: as §3

CO[C@@]1(NC(=O)Cc2cccs2)C(=O)N2C(C(=O)O)=C(COC(N)=O)CS[C@@H]21 [CEFOXITIN]
MIC50 (Prevotella intermedia [1]): 2 µg/mL (≈ 4.68 µM) | MIC90 (Prevotella intermedia [1]): 4 µg/mL (≈ 9.36 µM) | Activity (Prevotella buccae [2]): 89% | MIC (Fusobacterium necrogenes): 0.06 µg/mL (≈ 0.14 µM) | Activity [3]: 25% | Activity (Eubacterium sp. [4]): 92% | Activity (Finegoldia magna [5]): 100% | MIC50 (Schaalia odontolytica [6]): 2 µg/mL (≈ 4.68 µM) | MIC90 (Schaalia odontolytica [6]): 16 µg/mL (≈ 37.4 µM) | Activity [7]: 100% | MIC50 (Bacteroides fragilis [8]): 16 µg/mL (≈ 37.4 µM) | MIC90 (Bacteroides fragilis [8]): 32 µg/mL (≈ 74.9 µM) | Activity (Clostridioides difficile [9]): 0% | Activity (Hoylesella oralis [10]): 0% | Activity (Actinomyces naeslundii [11]): 0% | Activity (Bifidobacterium sp. [12]): 92% | Activity (Hoylesella oralis [13]): 89% | Activity (Anaerococcus prevotii [14]): 100% | MIC50 [15]: 2 µg/mL (≈ 4.68 µM) | MIC90 [15]: 16 µg/mL (≈ 37.4 µM) | Activity (Bacteroides caccae [16]): 25% | MIC50 (Schaalia meyeri): 2 µg/mL (≈ 4.68 µM) | MIC90 (Schaalia meyeri): 16 µg/mL (≈ 37.4 µM) | Activity [17]: 100% | MIC50 (Actinomyces israelii [18]): 2 µg/mL (≈ 4.68 µM) | MIC90 (Actinomyces israelii [18]): 16 µg/mL (≈ 37.4 µM) | MIC50 (Phocaeicola vulgatus [19]): 32 µg/mL (≈ 74.9 µM) | MIC90 (Phocaeicola vulgatus [19]): 32 µg/mL (≈ 74.9 µM) | Activity (Bacteroides caccae [20]): 7% | MIC50 (Parvimonas micra): 1 µg/mL (≈ 2.34 µM) | MIC90 (Parvimonas micra): 16 µg/mL (≈ 37.4 µM) | Activity [21]: 0% | Activity (Phocaeicola vulgatus [22]): 7% | Activity (Eubacterium sp. [23]): 0% | MIC50 (Bifidobacterium sp. [24]): 2 µg/mL (≈ 4.68 µM) | MIC90 (Bifidobacterium sp. [24]): 16 µg/mL (≈ 37.4 µM) | MIC50 (Prevotella bivia): 1 µg/mL (≈ 2.34 µM) | MIC90 (Prevotella bivia): 32 µg/mL (≈ 74.9 µM) | MIC50 (Actinomyces naeslundii [25]): 2 µg/mL (≈ 4.68 µM) | MIC90 (Actinomyces naeslundii [25]): 16 µg/mL (≈ 37.4 µM) | Activity (Schaalia odontolytica [26]): 0% | Activity (Clostridioides difficile [27]): 100% | Activity [28]: 92% | MIC50 [29]: 1 µg/mL (≈ 2.34 µM) | MIC90 [29]: 16 µg/mL (≈ 37.4 µM) | MIC (Fusobacterium nucleatum): 0.06 µg/mL (≈ 0.14 µM) | MIC50 (Finegoldia magna [30]): 0.5 µg/mL (≈ 1.17 µM) | MIC90 (Finegoldia magna [30]): 1 µg/mL (≈ 2.34 µM) | Activity (Anaerococcus prevotii [31]): 0% | Activity (Bacteroides fragilis [32]): 79% | Activity (Phocaeicola vulgatus [33]): 25% | MIC50 (Bacteroides caccae [34]): 32 µg/mL (≈ 74.9 µM) | MIC90 (Bacteroides caccae [34]): 32 µg/mL (≈ 74.9 µM) | MIC50 (Anaerococcus prevotii [35]): 0.5 µg/mL (≈ 1.17 µM) | MIC90 (Anaerococcus prevotii [35]): 1 µg/mL (≈ 2.34 µM) | Activity (Prevotella buccae [36]): 0% | MIC50 [37]: 32 µg/mL (≈ 74.9 µM) | MIC90 [37]: 32 µg/mL (≈ 74.9 µM) | Activity [38]: 7% | Activity (Finegoldia magna [39]): 0% | Activity (Bifidobacterium sp. [40]): 0% | Activity (Bacteroides ovatus): 7% | Activity (Prevotella intermedia [41]): 0% | Activity (Actinomyces israelii [42]): 0%
